Measured values reported in ChEMBL document CHEMBL2176996, “Synthesis and structure-affinity relationships of selective high-affinity 5-HT(4) receptor antagonists: application to the design of new potential single photon emission computed tomography tracers” (J Med Chem, 2012).
Activity calls are given as the source filed them. No cut-off for these calls is given here.

Key:
[1] = target: 5-hydroxytryptamine receptor 4 (Cavia porcellus, UniProt O70528); experiment: Displacement of [3H]GR113808 from 5HT4R in guinea pig striatal membranes; format: cell membranes, Striatum, Membrane
[2] = target: T1, 5-hydroxytryptamine receptor 4 (Homo sapiens, UniProt Q13639)
[3] = target: 5-hydroxytryptamine receptor 4 (Cavia porcellus) (UniProt O70528); experiment: Displacement of [3H]GR113808 from 5HT4R in guinea pig striatal membranes at 1 uM; format: cell membranes; details: Striatum, Membrane
Procedure, shortened: (§1)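 Native 5-HT4R in male guinea pig striatal membranes (HEPES 50 mM pH 7.4); 600 µg membrane incubated in duplicate with [3H]GR 113808 at 0.1 nM final, 37 °C, 30 min; filtration on PEI-soaked GF/B filters, cold buffer washes.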

[4] = target: T1, 5-hydroxytryptamine receptor 4; experiment: Displacement of radioligand from human 5HT4R by Cerep protocol based assay
[5] = target: 5-hydroxytryptamine receptor 4 (Cavia porcellus) (UniProt O70528); experiment: Displacement of [3H]GR113808 from 5HT4R in guinea pig striatal membranes at 10 nM; format: cell membranes; details: Striatum, Membrane; procedure, shortened: as §1
[6] = target: 5-hydroxytryptamine receptor 1E (Homo sapiens, UniProt P28566); experiment: Binding affinity to human 5HT1E by Cerep protocol based assay
[7] = target: T2, 5-hydroxytryptamine receptor 1A (Homo sapiens, UniProt P08908); experiment: Binding affinity to human 5HT1A by Cerep protocol based assay
T2 sequence (P08908 whole entry): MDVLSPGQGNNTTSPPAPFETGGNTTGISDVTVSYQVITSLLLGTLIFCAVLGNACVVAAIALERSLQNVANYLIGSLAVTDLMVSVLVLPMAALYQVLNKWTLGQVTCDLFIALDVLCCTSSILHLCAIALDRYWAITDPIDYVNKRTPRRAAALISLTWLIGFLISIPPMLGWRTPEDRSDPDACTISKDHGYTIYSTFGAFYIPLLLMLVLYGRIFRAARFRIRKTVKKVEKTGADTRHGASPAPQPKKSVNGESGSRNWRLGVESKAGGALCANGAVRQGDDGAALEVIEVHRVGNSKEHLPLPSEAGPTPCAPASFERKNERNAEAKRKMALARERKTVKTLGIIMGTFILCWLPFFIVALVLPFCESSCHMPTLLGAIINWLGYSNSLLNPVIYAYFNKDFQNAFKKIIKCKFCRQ

[8] = target: 5-hydroxytryptamine receptor 2B (Homo sapiens, UniProt P41595); experiment: Binding affinity to human 5HT2B by Cerep protocol based assay
[9] = target: 5-hydroxytryptamine receptor 1B (Homo sapiens, UniProt P28222); experiment: Binding affinity to human 5HT1B by Cerep protocol based assay
[10] = target: 5-hydroxytryptamine receptor 2A (Homo sapiens, UniProt P28223); experiment: Binding affinity to human 5HT2A by Cerep protocol based assay
[11] = target: 5-hydroxytryptamine receptor 5A (Homo sapiens, UniProt P47898); experiment: Binding affinity to human 5HT5A by Cerep protocol based assay
[12] = target: T3, 5-hydroxytryptamine receptor 3A (Homo sapiens, UniProt P46098); experiment: Binding affinity to human 5HT3 by Cerep protocol based assay
T3 sequence (P46098 whole entry): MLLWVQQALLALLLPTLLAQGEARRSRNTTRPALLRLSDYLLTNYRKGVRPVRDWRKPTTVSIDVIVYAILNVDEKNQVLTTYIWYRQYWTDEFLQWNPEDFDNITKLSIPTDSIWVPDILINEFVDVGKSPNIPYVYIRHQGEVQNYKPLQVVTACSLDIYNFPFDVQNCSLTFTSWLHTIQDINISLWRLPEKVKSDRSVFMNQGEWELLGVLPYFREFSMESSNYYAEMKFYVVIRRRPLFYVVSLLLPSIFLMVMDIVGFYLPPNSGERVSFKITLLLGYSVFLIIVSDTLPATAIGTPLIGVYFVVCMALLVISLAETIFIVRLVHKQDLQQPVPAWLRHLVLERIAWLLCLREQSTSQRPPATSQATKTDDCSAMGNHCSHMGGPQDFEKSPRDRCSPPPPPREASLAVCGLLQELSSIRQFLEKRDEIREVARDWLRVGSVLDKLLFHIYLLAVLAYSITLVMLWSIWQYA

[13] = target: T4, 5-hydroxytryptamine receptor 2C (Homo sapiens, UniProt P28335); experiment: Binding affinity to human 5HT2C by Cerep protocol based assay
T4 sequence (P28335 whole entry): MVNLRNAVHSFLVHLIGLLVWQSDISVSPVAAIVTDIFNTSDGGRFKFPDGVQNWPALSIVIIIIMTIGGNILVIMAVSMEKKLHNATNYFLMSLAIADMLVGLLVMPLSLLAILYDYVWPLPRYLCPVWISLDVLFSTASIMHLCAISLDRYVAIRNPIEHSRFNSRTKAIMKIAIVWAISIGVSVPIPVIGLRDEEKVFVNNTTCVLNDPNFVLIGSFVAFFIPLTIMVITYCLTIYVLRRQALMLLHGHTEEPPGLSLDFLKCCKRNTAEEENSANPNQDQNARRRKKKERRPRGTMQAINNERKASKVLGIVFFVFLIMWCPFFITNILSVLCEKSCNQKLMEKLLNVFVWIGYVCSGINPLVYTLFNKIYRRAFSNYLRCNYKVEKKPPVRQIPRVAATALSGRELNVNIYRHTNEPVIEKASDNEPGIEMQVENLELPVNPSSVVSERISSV

[14] = target: 5-hydroxytryptamine receptor 6 (Homo sapiens, UniProt P50406); experiment: Binding affinity to human 5HT6 by Cerep protocol based assay
[15] = target: 5-hydroxytryptamine receptor 7 (Homo sapiens, UniProt P34969); experiment: Binding affinity to human 5HT7 by Cerep protocol based assay
[16] = target: 5-hydroxytryptamine receptor 1D (Homo sapiens, UniProt P28221); experiment: Binding affinity to human 5HT1D by Cerep protocol based assay
Mus musculus [17] = experiment: In-vivo displacement of [125I]SB 207710 from 5HT4R in mouse olfactory tubercles at 50 ug/kg, iv by autoradiography; format: functional, organism-based; details: Olfactory tubercle
Procedure, shortened: (§2)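 One mouse dosed intravenously with saline carrying competitor at 50 µg/kg together with 30 µCi [125I]1 (146 Ci/mmol). CO2 sacrifice; 20 µm cryosections taken from 5-HT4R-rich regions (striatum, accumbens nucleus, olfactory tubercles), exposed overnight on phosphorimaging plates and scanned.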

Mus musculus [18] = experiment: In-vivo displacement of [125I]SB 207710 from 5HT4R in mouse brain hemispheres at 50 ug/kg, iv by autoradiography; format: functional, organism-based; procedure, shortened: as §2
[19] = target: 5-hydroxytryptamine receptor 4 (Rattus norvegicus) (UniProt Q62758); experiment: Displacement of [125I]SB 207710 from 5HT4R in rat brain cortex at 1 nM incubated for 30 mins by autoradiography; format: tissue-based
Procedure, shortened: (§3)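 Frozen rat brain coronal sections (striatum/accumbens level) preincubated 5 min in 50 mM Tris-HCl pH 7.4, then incubated 30 min at room temperature with 100 pM [125I]1 plus competitor (1, 10, 100, 1000 pM). Three 5-min ice-cold buffer washes and a water dip, then drying; phosphorimaging after overnight exposure.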

[20] = target: 5-hydroxytryptamine receptor 4 (Rattus norvegicus) (UniProt Q62758); experiment: Displacement of [125I]SB 207710 from 5HT4R in rat brain cortex at 10 pM incubated for 30 mins by autoradiography; format: tissue-based; procedure, shortened: as §3
[21] = target: T1, 5-hydroxytryptamine receptor 4; experiment: Displacement of [3H]GR113808 from human recombinant 5HT4R expressed in HEK293T cells; format: cell-based, HEK-293T
[22] = target: T1, 5-hydroxytryptamine receptor 4; remark: listed apart in the source

Sequence of 5-hydroxytryptamine receptor 7 (P34969 whole entry): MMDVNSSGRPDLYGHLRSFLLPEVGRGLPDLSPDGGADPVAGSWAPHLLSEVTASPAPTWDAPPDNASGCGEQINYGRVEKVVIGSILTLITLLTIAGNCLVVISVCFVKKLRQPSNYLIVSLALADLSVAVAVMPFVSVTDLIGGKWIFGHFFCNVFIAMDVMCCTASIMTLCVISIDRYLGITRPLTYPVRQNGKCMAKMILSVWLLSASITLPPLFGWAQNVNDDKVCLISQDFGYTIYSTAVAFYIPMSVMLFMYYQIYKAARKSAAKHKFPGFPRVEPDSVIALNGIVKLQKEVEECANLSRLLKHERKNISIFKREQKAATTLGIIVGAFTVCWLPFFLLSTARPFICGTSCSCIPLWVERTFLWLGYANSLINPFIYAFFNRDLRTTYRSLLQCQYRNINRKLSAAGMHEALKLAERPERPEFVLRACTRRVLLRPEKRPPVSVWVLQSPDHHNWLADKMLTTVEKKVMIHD
Sequence of 5-hydroxytryptamine receptor 2B (P41595 whole entry): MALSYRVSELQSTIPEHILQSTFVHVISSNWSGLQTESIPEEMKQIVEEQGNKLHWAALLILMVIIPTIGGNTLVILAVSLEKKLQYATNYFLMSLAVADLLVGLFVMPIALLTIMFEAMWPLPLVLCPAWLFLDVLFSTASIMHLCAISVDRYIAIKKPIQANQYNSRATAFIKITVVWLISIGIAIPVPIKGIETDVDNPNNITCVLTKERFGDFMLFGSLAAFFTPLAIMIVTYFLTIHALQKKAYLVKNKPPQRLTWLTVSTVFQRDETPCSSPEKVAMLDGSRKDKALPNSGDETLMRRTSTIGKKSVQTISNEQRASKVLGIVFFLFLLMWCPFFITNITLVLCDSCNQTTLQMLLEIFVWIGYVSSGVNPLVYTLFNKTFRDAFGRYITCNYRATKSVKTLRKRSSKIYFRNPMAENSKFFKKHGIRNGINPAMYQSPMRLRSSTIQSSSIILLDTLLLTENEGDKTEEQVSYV
T1 sequence (Q13639 whole entry): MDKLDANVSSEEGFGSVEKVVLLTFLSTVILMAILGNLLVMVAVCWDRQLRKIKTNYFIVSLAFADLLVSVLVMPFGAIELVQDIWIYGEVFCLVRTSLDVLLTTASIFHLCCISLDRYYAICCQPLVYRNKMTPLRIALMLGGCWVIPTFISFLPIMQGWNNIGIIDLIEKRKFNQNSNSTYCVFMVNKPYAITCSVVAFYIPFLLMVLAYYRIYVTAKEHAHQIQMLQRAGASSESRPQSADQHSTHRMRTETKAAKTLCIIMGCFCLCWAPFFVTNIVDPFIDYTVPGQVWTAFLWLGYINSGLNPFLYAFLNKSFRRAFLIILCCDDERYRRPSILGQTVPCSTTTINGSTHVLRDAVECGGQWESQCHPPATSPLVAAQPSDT
Sequence of 5-hydroxytryptamine receptor 6 (P50406 whole entry): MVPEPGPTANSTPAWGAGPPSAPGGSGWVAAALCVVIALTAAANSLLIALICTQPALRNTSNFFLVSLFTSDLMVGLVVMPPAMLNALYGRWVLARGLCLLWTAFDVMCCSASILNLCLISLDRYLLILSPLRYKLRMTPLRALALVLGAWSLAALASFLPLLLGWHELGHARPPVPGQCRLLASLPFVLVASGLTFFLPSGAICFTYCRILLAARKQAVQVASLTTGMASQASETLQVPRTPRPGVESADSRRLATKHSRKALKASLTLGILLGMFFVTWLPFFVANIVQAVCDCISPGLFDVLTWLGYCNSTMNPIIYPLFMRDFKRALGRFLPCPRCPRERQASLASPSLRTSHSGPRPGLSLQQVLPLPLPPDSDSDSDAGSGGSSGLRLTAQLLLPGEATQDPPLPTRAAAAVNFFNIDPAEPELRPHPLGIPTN
Sequence of 5-hydroxytryptamine receptor 1B (P28222 whole entry): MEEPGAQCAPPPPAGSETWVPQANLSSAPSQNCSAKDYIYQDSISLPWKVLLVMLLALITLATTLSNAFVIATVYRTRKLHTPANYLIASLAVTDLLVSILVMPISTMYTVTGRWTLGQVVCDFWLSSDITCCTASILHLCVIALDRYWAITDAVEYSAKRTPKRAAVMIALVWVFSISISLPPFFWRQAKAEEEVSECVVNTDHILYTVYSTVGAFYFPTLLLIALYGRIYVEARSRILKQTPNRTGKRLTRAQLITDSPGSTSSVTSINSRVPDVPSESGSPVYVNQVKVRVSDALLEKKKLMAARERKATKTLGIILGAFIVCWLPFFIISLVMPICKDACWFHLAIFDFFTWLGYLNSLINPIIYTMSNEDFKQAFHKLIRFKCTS
Sequence of 5-hydroxytryptamine receptor 2A (P28223 whole entry): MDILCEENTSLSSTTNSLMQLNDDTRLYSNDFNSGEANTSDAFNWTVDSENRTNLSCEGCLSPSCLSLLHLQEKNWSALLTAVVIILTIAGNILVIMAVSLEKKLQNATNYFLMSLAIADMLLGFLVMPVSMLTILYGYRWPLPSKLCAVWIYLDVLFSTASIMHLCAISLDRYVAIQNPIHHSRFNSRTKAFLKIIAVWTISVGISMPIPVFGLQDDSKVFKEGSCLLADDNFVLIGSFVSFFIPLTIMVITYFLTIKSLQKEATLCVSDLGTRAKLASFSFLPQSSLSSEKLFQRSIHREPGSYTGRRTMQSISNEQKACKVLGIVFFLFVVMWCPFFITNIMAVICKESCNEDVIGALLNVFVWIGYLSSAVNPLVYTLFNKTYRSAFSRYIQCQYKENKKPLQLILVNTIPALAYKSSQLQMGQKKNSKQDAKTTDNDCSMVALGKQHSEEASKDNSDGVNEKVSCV
Sequence of 5-hydroxytryptamine receptor 5A (P47898 whole entry): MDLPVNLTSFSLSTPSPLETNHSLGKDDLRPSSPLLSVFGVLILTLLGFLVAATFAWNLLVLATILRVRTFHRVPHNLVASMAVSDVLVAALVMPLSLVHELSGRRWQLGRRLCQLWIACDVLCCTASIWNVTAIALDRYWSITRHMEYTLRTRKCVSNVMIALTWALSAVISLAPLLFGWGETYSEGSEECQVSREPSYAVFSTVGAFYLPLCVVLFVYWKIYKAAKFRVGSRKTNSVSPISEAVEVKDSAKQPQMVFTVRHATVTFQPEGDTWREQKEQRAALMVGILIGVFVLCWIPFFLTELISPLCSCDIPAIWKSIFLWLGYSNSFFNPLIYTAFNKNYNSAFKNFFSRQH
Sequence of 5-hydroxytryptamine receptor 1D (P28221 whole entry): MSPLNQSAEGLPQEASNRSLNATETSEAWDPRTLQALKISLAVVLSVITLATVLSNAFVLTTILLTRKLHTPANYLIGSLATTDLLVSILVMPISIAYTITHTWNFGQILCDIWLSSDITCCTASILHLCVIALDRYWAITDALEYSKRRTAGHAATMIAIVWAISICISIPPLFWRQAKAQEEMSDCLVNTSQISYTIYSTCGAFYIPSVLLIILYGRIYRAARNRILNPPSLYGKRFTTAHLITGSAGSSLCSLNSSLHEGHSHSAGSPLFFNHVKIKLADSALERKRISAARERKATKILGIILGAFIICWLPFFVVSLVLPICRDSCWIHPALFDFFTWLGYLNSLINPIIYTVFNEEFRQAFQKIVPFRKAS
Sequence of 5-hydroxytryptamine receptor 4 (Cavia porcellus) (O70528 whole entry): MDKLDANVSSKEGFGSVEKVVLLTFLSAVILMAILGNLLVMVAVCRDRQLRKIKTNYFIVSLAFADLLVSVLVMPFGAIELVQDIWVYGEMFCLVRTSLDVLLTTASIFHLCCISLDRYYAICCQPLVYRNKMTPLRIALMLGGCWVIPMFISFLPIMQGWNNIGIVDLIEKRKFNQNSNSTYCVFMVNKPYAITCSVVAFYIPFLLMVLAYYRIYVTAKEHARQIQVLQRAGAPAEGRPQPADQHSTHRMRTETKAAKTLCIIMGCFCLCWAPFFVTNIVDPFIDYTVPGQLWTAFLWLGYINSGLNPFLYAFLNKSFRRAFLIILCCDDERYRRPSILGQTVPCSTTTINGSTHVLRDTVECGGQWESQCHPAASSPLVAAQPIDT
Sequence of 5-hydroxytryptamine receptor 4 (Cavia porcellus, UniProt O70528) (O70528 whole entry): as above
Sequence of 5-hydroxytryptamine receptor 1E (P28566 whole entry): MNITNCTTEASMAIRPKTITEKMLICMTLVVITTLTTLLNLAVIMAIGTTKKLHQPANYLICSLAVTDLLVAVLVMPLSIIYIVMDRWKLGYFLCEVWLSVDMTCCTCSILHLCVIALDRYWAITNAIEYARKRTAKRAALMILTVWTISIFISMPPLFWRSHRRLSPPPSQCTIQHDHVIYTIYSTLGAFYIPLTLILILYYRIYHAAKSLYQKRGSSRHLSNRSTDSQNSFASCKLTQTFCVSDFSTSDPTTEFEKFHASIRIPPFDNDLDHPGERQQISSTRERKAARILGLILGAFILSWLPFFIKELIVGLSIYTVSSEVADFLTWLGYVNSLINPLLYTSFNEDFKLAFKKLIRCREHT
Sequence of 5-hydroxytryptamine receptor 4 (Rattus norvegicus) (Q62758 whole entry): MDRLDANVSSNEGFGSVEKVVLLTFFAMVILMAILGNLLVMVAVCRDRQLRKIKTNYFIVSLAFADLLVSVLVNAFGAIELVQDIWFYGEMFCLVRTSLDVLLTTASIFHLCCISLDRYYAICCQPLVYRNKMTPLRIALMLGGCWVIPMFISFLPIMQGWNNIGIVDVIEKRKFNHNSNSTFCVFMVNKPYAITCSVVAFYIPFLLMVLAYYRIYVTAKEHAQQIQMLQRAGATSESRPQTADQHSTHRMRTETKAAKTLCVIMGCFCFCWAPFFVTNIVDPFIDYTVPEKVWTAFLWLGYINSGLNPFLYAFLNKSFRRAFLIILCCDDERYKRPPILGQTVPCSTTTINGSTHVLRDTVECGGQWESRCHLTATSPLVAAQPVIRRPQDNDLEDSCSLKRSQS

In the case of CCCN1CCC(COc2nc3c(F)cccc3c3ncccc23)CC1, the Ki [1] is reported as 2.2 nM, the pKb [2] is reported as 10.6 and the inhibition [3] is reported as 100%. For the same compound, the Ki [4] was 0.04 nM and the inhibition [5] was 98%.

For CCCN1CCC(COc2nc3ccccc3c3ccccc23)CC1, the Ki [1] was 51.5 nM.

In the case of CCCN1CCC(COc2nc3c(I)cccc3c3ccccc23)CC1, the Ki [6] is reported as > 10000 nM, the Ki [7] is reported as > 10000 nM and the Ki [1] is reported as 13.5 nM. The Ki [8] was 162 nM, the Ki [9] was > 10000 nM and the Ki [10] was 1020 nM. It also gave a Ki [11] of 5810 nM, a Ki [12] of 1310 nM and a Ki [13] of 772 nM. For the same compound, the Ki [14] was > 10000 nM, the inhibition [3] was 100% and the Ki [15] was 153 nM. For the same compound, the Ki [4] was 1.2 nM, the inhibition [5] was 0% and the Ki [16] was > 10000 nM.

CCCN1CCC(COc2nc3ccccc3c3ccc(OC)cc23)CC1 showed an inhibition [3] of 85% and an inhibition [5] of 0%.

CCCN1CCC(COc2nc3ccccc3c3ccc([N+](=O)[O-])cc23)CC1 showed an inhibition [3] of 54% and an inhibition [5] of 0%.

For CCCN1CCC(COc2nc3cc(OC)ccc3c3ccccc23)CC1, the Ki [1] was 1900 nM.

CCCN1CCC(COc2nc3c(C)cccc3c3ccccc23)CC1 showed a Ki [1] of 100 nM, an inhibition [3] of 100% and an inhibition [5] of 0%.

In the case of Fc1cccc2c1nc(OCC1CCN(CCCc3ccc(I)cc3)CC1)c1cccnc12, the Activity (Mus musculus [17]) is reported as “Active”, the Ki [7] is reported as 680 nM and the Ki [1] is reported as 2.5 nM. The Ki [8] was 340 nM, the Ki [9] was > 10000 nM and the Ki [10] was 810 nM. The Ki [11] was 1700 nM, the Ki [12] was 410 nM and the Ki [13] was 400 nM. The Ki [14] was > 10000 nM, the inhibition [3] was 100% and the Activity (Mus musculus [18]) was “Active”. For the same compound, the Ki [15] was 150 nM, the Ki [4] was 0.23 nM and the inhibition [5] was 94%. The Ki [16] was > 10000 nM, the Activity [19] was “Active” and the Activity [20] was “Active”.

Compound CCCN1CCC(COc2nc3ccccc3c3cc(F)ccc23)CC1 has a Ki [1] of 209 nM.

Compound Ic1ccc(CCCN2CCC(COc3nc4ccccc4c4ccccc34)CC2)cc1 has a Ki [1] of 115 nM, an inhibition [3] of 100% and an inhibition [5] of 3%.

With CCCN1CCC(COc2nc3ccccc3c3ccc(F)cc23)CC1 the Ki [1] was 154 nM, the inhibition [3] was 90% and the inhibition [5] was 4%.

With CCCN1CCC(COc2nc3ccccc3c3cnccc23)CC1 the Ki [1] was 22.8 nM, the Ki [21] was 403 nM and the inhibition [3] was 100%. The inhibition [5] was 50%.

CCCN1CCC(COc2nc3c(OC)cccc3c3ccccc23)CC1 was tested, and the EC50 [22] was 79.4 nM, the Ki [6] was > 10000 nM and the Ki [7] was > 10000 nM. The Ki [1] was 35 nM, the Ki [8] was 29.3 nM and the Ki [9] was > 10000 nM. For the same compound, the Ki [10] was 5960 nM, the Ki [21] was 17 nM and the Ki [11] was > 10000 nM. The Ki [12] was > 10000 nM, the Ki [13] was > 10000 nM and the Ki [14] was > 10000 nM. The inhibition [3] was 100%, the Ki [15] was 3470 nM and the inhibition [5] was 22%. It also gave a Ki [16] of 2570 nM.
